# Compound activity as filed in PubChem BioAssay.
# A selection: hits, their analogues and other compounds. The true share with any hit is near 4.6%.
# CHO parental Ca: signal in parental CHO cells, OX1R antagonist counter-screen. parental CHO-K1, ATP-induced calcium, Fluo-8 fluorescence. inhibition, % at 5.6 µM. 330,000 compounds, 0.63% hits. AID 463079;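 active means inhibition above that plate's mean sample inhibition plus 3 SD, cut at about 26% in these data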;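 further: 0% = ATP-challenged DMSO wells and 100% = DMSO wells without ATP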
#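 test system = CHO parental line | reagent = ATP stimulus | measured by = intracellular calcium via Fluo-8 no-wash fluorescent dye | control set = ATP and no-ATP DMSO wells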
# TAAR1 antag: antagonists of human TAAR1. CHO RD-HGA16 TAAR1, Fluo-8 calcium fluorescence, antagonist. 360,000 compounds, 1.5% hits. Q96RJ0. inhibition, % at 3 µM;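 active means inhibition above a per-plate cutoff, the mean inhibition of test compounds on that plate plus 3 SD, cut at about 49% in these data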;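 further: 0% = DMSO plus EC80 beta-PEA response and 100% = DMSO alone without agonist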
#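 Test system: hTAAR1-expressing CHO RD-HGA16 cells, Gα16-coupled; Probe or stimulus: EC80 β-phenethylamine stimulus; Compound dosing: single nominal final test compound concentration of 3 µM; Timing: 140 s kinetic read after compound, 140 s after agonist; Signal: Fluo-8 calcium-sensitive fluorescence; Measure: % inhibition of agonist calcium response; Controls: DMSO and EC80 PEA controls.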
# TAAR1 ag: agonists of human TAAR1 | Q96RJ0 | CHO RD-HGA16 TAAR1, Fluo-8 calcium fluorescence; vehicle wells 0%, saturating PEA agonist 100% | activation, % at 3 µM | 360,000 compounds, 0.99% hits | AID 624467;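 active means activation above the mean activation of all test compounds in the run plus 3 SD, cut at about 38% in these data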
#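 Test system: RD-HGA16 (CHO) cells co-expressing Gα16 and hTAAR1 / Benchmarks: DMSO vehicle as 0%, PEA at EC100 as 100% / Repeats: no replicates (n 1) / Measure: % activation from peak over basal fluorescence ratio, DMSO-to-PEA scaled / Timing: 17-24 h plating, Fluo-8 75 min 37 °C, 30 min RT / Technique: kinetic Fluo-8 calcium fluorescence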
# OX1R antag-1: antagonists of human orexin 1 receptor | O43613 | CHO/OX1R cells, Fluo-8 calcium fluorescence, orexin A | inhibition, % at 5 µM | 330,000 compounds, 0.43% hits | AID 434989;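 active means inhibition above its plate's threshold, mean inhibition of all tested compounds on the plate plus 3 SD, cut at about 37% in these data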;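 further: 0% = orexin A challenge wells and 100% = SB-334867-A antagonist wells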
# Target sequence (O43613 whole entry, looked up): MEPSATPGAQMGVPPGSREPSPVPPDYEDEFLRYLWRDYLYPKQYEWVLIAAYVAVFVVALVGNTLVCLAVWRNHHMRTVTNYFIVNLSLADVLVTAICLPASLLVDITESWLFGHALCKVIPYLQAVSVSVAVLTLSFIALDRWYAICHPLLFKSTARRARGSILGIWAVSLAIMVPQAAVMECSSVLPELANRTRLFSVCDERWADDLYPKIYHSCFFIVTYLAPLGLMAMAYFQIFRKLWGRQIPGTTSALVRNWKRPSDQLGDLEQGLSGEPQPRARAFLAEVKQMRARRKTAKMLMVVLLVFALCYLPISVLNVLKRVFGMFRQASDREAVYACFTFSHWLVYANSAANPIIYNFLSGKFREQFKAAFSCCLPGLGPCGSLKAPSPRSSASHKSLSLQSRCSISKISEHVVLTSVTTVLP
# GPR7 antag: human neuropeptides B/W receptor 1 antagonism; P48145; GPR7-expressing cells, fluorescence antagonist assay; inhibition, % at 4.4 µM; 290,000 compounds, 1.1% hits; AID 1861; in the data active means inhibition above about 16%, passing the limit was not always enough;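 further: cells stimulated with the agonist NPW; 0% = agonist with vehicle and 100% = vehicle without agonist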
# OX1R antag-2: antagonists of human orexin 1 receptor (OX1R); O43613; OX1R-expressing cells, FRET antagonist read-out; inhibition, % at 6.6 µM; 330,000 compounds, 1.8% hits; in the data active means inhibition mostly above about 38%, no sharp cut-off; inactive means mostly below about 40%;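 further: 0% = agonist challenge alone and 100% = reference antagonist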
# OX1R HTRF conf: confirmation of human orexin 1 receptor antagonists, HTRF format; shares compounds with OX1R antag-2; OX1R-expressing cells, HTRF antagonist assay; inhibition, % at 6.6 µM; 1,800 compounds, 49% hits; AID 492964; in the data active means inhibition above about 55%;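 further: CHO cells expressing OX1R stimulated with orexin A at about EC80; 0% = agonist challenge alone and 100% = reference antagonist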
# CHO-K1 HTRF: counter-screen for OX1R antagonists: effect in parental CHO-K1 cells. shares compounds with OX1R antag-2. inhibition, % at 6.6 µM. 1,800 compounds, 48% hits. HTRF counterscreen; in the data active means inhibition above about 17%;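 further: 0% = agonist challenge with vehicle and 100% = vehicle alone without agonist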
# * hit, by the source's call; . = not tested or not shown.
SMILES,CHO parental Ca,TAAR1 antag,TAAR1 ag,OX1R antag-1,GPR7 antag,OX1R antag-2,OX1R HTRF conf,CHO-K1 HTRF
O=C(NNc1c2ccccc2nc2ccccc12)c1ccccc1O,4.3,53.9*,9.5,0.9,-1.4,84.1*,61.0*,1.1
O=C1C(=O)N(Cc2ccco2)C(c2cccs2)/C1=C(\O)c1cccc([N+](=O)[O-])c1 (configuration not stated),9.9,-24.0,2.0,-2.1,-7.3,7.4,.,.
O=C1C(NS(=O)(=O)c2ccc(Cl)cc2)=C(N2CCCCC2)C(=O)c2ccccc21,-38.1,26.4,4.3,-28.7,0.4,111.5*,40.9,40.5*
O=C(Nc1ccc2nccnc2c1)c1cnccn1,-10.5,4.2,-0.2,-2.9,5.2,132.3*,42.1,70.1*
COc1ccc(C(=O)C(CN2CCCC2)c2ccccc2)cc1 (configuration not stated),-2.9,-11.6,12.9,-9.7,1.4,19.5,.,.
Cc1c(COC(=O)NC(C)C)c(COC(=O)NC(C)C)c2n1CS(=O)(=O)C2,.,-2.5,-0.1,.,.,.,.,.
CC(=O)Nc1ccc(N=Cc2c(O)c3ccccc3oc2=O)cc1,.,1.3,-0.9,.,-2.7,.,.,.
O=C1C(=O)c2cccnc2-c2ncccc21,.,3.7,21.7,.,.,.,.,.
CCOC(=O)c1nnn(-c2ccc([N+](=O)[O-])cc2)c1C,1.7,-20.6,1.6,-6.7,-11.8,111.0*,41.8,54.4*
Cc1ccc(OCC(=O)Nc2cccc(S(=O)(=O)N3CCCCCC3)c2)cc1C,19.4,47.2,4.9,18.9,.,29.9,.,.
CCOC(=O)Cc1csc(NC(=O)CSc2ncnc3c2cnn3-c2ccc(OC)cc2)n1,12.6,50.0*,17.9,28.8,-2.5,80.0*,26.6,4.0
CSc1nnc(-c2ccc(F)cc2)o1,-5.1,-2.2,12.2,-3.2,-6.2,13.6,.,.
CCN1CCN(C2=C(NS(=O)(=O)c3ccc(Br)cc3)C(=O)c3ccccc3C2=O)CC1,-8.4,-11.3,3.2,-25.1,-8.1,94.8*,70.2*,88.4*
Cc1ccc(-c2nnn(CC(=O)N(CC(=O)NC3CCCC3)c3cccc(F)c3)n2)o1,-10.7,5.6,-2.2,-16.1,-9.1,14.7,.,.
O=C(O)CCC(C(=O)O)n1c(O)c(C2=c3ccccc3=NC2=O)sc1=S (configuration not stated),-0.4,-2.0,19.4,0.0,-12.2,149.9*,68.1*,105.2*
CCN1CNC(=S)N(CCc2ccccc2)C1,4.5,8.0,1.9,-2.7,0.7,32.0,.,.
CCCc1nnc(N2C(=O)c3cccc4cccc(c34)C2=O)s1,-2.5,-5.7,3.2,-17.2,10.2,102.8*,40.3,37.0*
CC(C)(C)c1ccc(S(=O)(=O)/N=C2\C=C(NS(=O)(=O)c3ccccc3)C(=O)c3ccccc32)cc1,-33.6,-9.7,-2.8,-17.7,-5.9,88.1*,47.4,4.1
Cc1c(/C=C/C(=O)c2cccs2)cnn1C,-15.0,-11.0,2.8,10.2,-14.8,102.6*,62.3*,15.3
COc1ccc(C)cc1NS(=O)(=O)c1ccc(NC(=O)CN(c2cc([N+](=O)[O-])ccc2C)S(C)(=O)=O)cc1,28.2,-2.4,2.1,4.3,16.7,14.2,.,.
CCCC(O)(CCC)C(=O)NN(C(=O)OC)c1ccccc1,-10.2,-18.6,-0.4,-25.2,5.2,14.9,.,.
CC1=C(C#N)C(c2cccnc2)C2=C(N1)c1ccccc1C2=O (configuration not stated),4.3,-9.3,-1.2,-7.1,-0.6,96.4*,0.2,-26.0
CCN1CCN(C(=O)/C=C/c2ccc([N+](=O)[O-])cc2)CC1,-0.7,2.4,0.9,-4.3,-0.1,97.1*,44.2,58.6*
CCOC(=O)c1csc(-c2ccc([N+](=O)[O-])cc2)n1,-4.8,-14.6,0.1,0.1,-3.3,104.2*,40.2,43.6*
Cn1ncc(Cl)c1C(=O)Nc1ccc2c(c1)OCO2,-3.7,-7.0,0.0,-1.8,-22.1,11.9,.,.
